Measurements pooled from the literature.
Each line is one published result; the experiments were not run side by side. Converted amounts (≈) assume the structure as drawn.
Organism: Bacillus subtilis

SMILES	assay	test system	conditions	quantity	result
O=C(O)c1ccc(-n2cc(/C=N/Nc3cc(F)ccc3F)c(-c3cccc(F)c3)n2)cc1	microbial growth	ATCC6623	–	MIC	6.25 µg/mL (≈ 14.3 µM)
N#CC(=Cc1ccccc1O)C1=NC(=O)C(=Cc2cn(-c3ccccc3)nc2-c2ccccc2)S1	microbial killing, broth dilution	–	–	MBC	0.5 µg/mL (≈ 1.05 µM)
O=C(N[C@H](CO)[C@H](O)c1ccc([N+](=O)[O-])cc1)C(Cl)Cl	microbial growth, disc diffusion	–	50 µg/disc	inhibition zone	21 mm
CC[C@H]1OC(=O)[C@H](C)[C@@H](O[C@H]2C[C@@](C)(OC)[C@@H](O)[C@H](C)O2)[C@H](C)[C@@H](O[C@@H]2O[C@H](C)C[C@H](N(C)C)[C@H]2O)[C@](C)(O)C[C@@H](C)/C(=N\OCOCCOC)[C@H](C)[C@@H](O)[C@]1(C)O	microbial growth, disc diffusion	ATCC6633	20000 µg/mL, 24 h	inhibition zone	23 mm
CN(/N=C/c1cn(-c2ccc(C(=O)O)cc2)nc1-c1cccc(F)c1)c1ccccc1	microbial growth	ATCC6623	–	MIC	12.5 µg/mL (≈ 30.2 µM)
CO[C@H]1O[C@H](COC(c2ccccc2)(c2ccccc2)c2ccccc2)[C@@H](OC(=O)c2ccc(C(C)(C)C)cc2)[C@H](OC(=O)c2ccc(C(C)(C)C)cc2)[C@H]1OC(=O)c1ccc(C(C)(C)C)cc1	microbial killing, broth dilution	–	–	MBC	16 µg/mL (≈ 17.4 µM)
O=C(O)CN1C(=O)/C(=C/c2c3ccccc3c(-c3ccc(N(c4ccccc4)c4ccccc4)cc3)c3ccccc23)SC1=S	microbial killing, broth dilution	ATCC6633	–	MBC	> 1000 µg/mL
N#CC(=Cc1ccc([N+](=O)[O-])cc1)C1=NC(=O)C(=Cc2cn(-c3ccccc3)nc2-c2ccccc2)S1	microbial growth, well diffusion	–	100000 µg/mL	inhibition zone	23 mm
O=C(O)CN1C(=O)/C(=C/c2ccc(-c3ccc(N(c4ccccc4)c4ccccc4)cc3)cc2)NC1=S	microbial killing, broth dilution	ATCC6633	–	MBC	3.9 µg/mL (≈ 7.71 µM)
CN(/N=C/c1cn(-c2ccc(C(=O)O)cc2)nc1-c1ccc(F)cc1)c1ccccc1	microbial growth	ATCC6623	–	MIC	12.5 µg/mL (≈ 30.2 µM)
CCOC(=O)c1c(N)csc1-c1cn(-c2ccccc2)nc1-c1ccc(C)cc1	microbial growth, well diffusion	–	100000 µg/mL	inhibition zone	28 mm
O=C(O)CN1C(=O)/C(=C/c2c3ccccc3c(-c3ccc(N(c4ccccc4)c4ccccc4)cc3)c3ccccc23)NC1=S	microbial killing, broth dilution	ATCC6633	–	MBC	> 1000 µg/mL
N#CC(=Cc1cn(-c2ccccc2)nc1-c1ccccc1)C1=NC(=O)CS1	microbial killing, broth dilution	–	–	MBC	0.25 µg/mL (≈ 0.675 µM)
O=C1NC(=S)S/C1=C\c1ccc(-c2ccc(N(c3ccccc3)c3ccccc3)cc2)cc1	microbial killing, broth dilution	ATCC6633	–	MBC	> 1000 µg/mL
